Series [1] is described as follows: Tmax in […] mouse at 100 mg/kg, po. It is filed as ADME, organism-based. On the set-up: dose 100 mg/kg, route oral. The conditions noted are these: in vivo. The method, boiled down: (§1)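 A separate group of female mice received one 100 mg/kg oral dose. Median PK parameters were calculated for that cohort.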
Series [2] relates to HUVEC. Put plainly: Antiangiogenic activity in HUVEC assessed as inhibition of bFGF-induced cell proliferation. The conditions noted are these: Homo sapiens.
For series [3], the system named is Mus musculus. Put plainly: Antiangiogenic activity in C57/BL6 mouse cornea assessed as inhibition of bFGF-induced angiogenesis at 50 mg/kg, po bid for 5 days by corneal pocket assay relative to control. It is filed as functional. The conditions noted are these: 120 h. The method, boiled down:
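bFGF-impregnated pellets were implanted in corneas of female C57/BL6 mice aged 5–7 weeks. Oral dosing twice daily began the same day for 5 days. The neovascularized area was quantitated against vehicle-treated animals (2% Klucel LF, 0.1% Tween 80 in water).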

A short description of series [4]: Cmax in […] mouse at 100 mg/kg, po. It is filed as ADME, organism-based. Details: dose 100 mg/kg, route oral. The conditions noted are these: in vivo. In a few lines: as §1
Series [5] is described as follows: Volume of distribution at steady state in Wistar rat at 5 mg/kg, iv. In kind it is ADME, organism-based. On the set-up: dose 5 mg/kg, route intravenous. The following applies: in vivo, read-out: Vdss. The method, boiled down:
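Single 5 mg/kg iv dose to Wistar rats via femoral arterial catheter, vehicle 2% DMA, 10% PEG400, 88% of 40% HPBCD in water, 2.5 mL/kg. Jugular blood at 1, 7, 15, 30 min and 1, 3, 6, 12, 24 h; plasma by LC-MS/MS. Vdss by non-compartmental analysis per animal, averaged.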

A short description of series [6]: AUC in C57/BL6 mouse at 100 mg/kg, po bid for 5 days. The following applies: plasma. On the set-up: dose 100 mg/kg, route oral. In kind it is ADME, organism-based. In a few lines:
(§2)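 Female C57/BL6 mice were dosed orally twice daily for 5 days with a suspension in 2% Klucel LF/0.1% Tween 80 in water. Six mice per dose were split into two subgroups of three, each sampled at alternate time points. Retro-orbital blood was taken at 0, 1, 4 and 8 h post-dose into EDTA, and plasma was analysed by LC-MS/MS. Parameters come from mean concentrations; AUC0–8h by linear trapezoidal rule; Cmax and Tmax as observed.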

Series [7] concerns Mus musculus. Put plainly: Antiangiogenic activity in C57/BL6 mouse cornea assessed as inhibition of VEGF-induced angiogenesis at 50 mg/kg, po bid for 7 days by corneal pocket assay relative to control. It is filed as functional. The following applies: 168 h. In a few lines: (§3)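 VEGF-impregnated pellets were implanted in corneas of female C57/BL6 mice aged 5–7 weeks. Oral twice-daily dosing started the same day and ran 7 days. The area of vascularization was then quantitated relative to animals given vehicle (2% Klucel LF, 0.1% Tween 80 in water).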

Series [8] in a line: Tmax in C57/BL6 mouse at 100 mg/kg, po bid for 5 days. It is filed as ADME, organism-based. On the set-up: dose 100 mg/kg, route oral. The conditions noted are these: in vivo. The method, boiled down: as §2
Series [9] is described as follows: AUC in C57/BL6 mouse at 25 mg/kg, po bid for 5 days. In kind it is ADME, organism-based. On the set-up: dose 25 mg/kg, route oral. The following applies: plasma. The method, boiled down:
as §2

A short description of series [10]: Half life in athymic nude mouse at 10 mg/kg, iv. It is filed as ADME, organism-based. Details: dose 10 mg/kg, route intravenous. The conditions noted are these: in vivo. The method, boiled down: (§4)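 Athymic nude mice received one dose, either iv 10 mg/kg in 2% DMA/10% PEG400/88% of 40% HPBCD in water, or po 50 mg/kg in 2% Klucel LF/0.1% Tween 80. Retro-orbital or terminal cardiac blood was drawn from 1 min (iv) or 5 min (po) to 24 h into EDTA. Plasma was analysed by LC-MS/MS. Composite parameters were obtained by non-compartmental analysis, with AUC extrapolated to infinity.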

The target in series [11] is Platelet-derived growth factor receptor (Homo sapiens, UniProt P09619+P16234). Put plainly: Inhibition of human recombinant His-tagged intracellular domain of PDGFR using biotin-EEEEYFELV as substrate by HTRF assay. (In TR-FRET formats the signal depends on donor and acceptor labels being close together.)
Series [12] has as its target Protein kinase C delta type (Homo sapiens, UniProt Q05655). Put plainly: Inhibition of PKCdelta by IMAP assay. The method, boiled down: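 IMAP fluorescence-polarization assay, in which phosphorylated fluorescent peptide substrates bind immobilized metal beads. Reactions ran at ATP three times Km.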
The test system of series [13] is Mus musculus. Put plainly: Antiangiogenic activity in C57/BL6 mouse cornea assessed as inhibition of VEGF-induced angiogenesis at 25 mg/kg, po bid for 7 days by corneal pocket assay relative to control. It is filed as functional. The following applies: 168 h. In a few lines:
as §3

Series [14] is described as follows: Clearance in athymic nude mouse at 10 mg/kg, iv. It is filed as ADME, organism-based. On the set-up: dose 10 mg/kg, route intravenous. The following applies: in vivo. The method, boiled down:
as §4

Series [15] relates to Mus musculus. Put plainly: Dose normalized AUC in C57/BL6 mouse at 100 mg/kg, po bid for 5 days. In kind it is ADME, organism-based. Details: dose 100 mg/kg, route oral. The following applies: in vivo, 120 h. The method, boiled down: as §2

Chain of Protein kinase C delta type (Q05655 whole entry): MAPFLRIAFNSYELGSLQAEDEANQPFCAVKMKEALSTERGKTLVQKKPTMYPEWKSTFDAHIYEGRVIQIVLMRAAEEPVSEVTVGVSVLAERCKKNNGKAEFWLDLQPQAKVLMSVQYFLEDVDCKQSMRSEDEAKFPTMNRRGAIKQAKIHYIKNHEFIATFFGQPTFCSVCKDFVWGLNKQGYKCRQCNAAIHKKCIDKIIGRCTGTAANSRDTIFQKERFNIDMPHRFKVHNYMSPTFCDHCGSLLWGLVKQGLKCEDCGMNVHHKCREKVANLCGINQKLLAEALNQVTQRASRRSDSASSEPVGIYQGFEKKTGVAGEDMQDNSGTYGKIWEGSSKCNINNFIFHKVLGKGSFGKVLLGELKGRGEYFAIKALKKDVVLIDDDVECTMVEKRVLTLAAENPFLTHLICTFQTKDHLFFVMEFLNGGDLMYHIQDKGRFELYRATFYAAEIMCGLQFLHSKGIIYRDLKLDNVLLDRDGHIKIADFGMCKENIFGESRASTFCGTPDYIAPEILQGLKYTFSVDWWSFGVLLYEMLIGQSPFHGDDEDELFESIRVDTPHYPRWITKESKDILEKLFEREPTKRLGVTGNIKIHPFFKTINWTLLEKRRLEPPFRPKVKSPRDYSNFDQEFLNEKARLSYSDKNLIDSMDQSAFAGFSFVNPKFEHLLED

By Tmax is commonly meant the time from dosing to the highest level. In general, IC50 refers to the point on the concentration scale where inhibition reaches its midpoint. By inhibition in vivo is commonly meant how much of the control response was suppressed. One may read the Cmax as the maximum level reached in the sampled fluid or tissue. For orientation: AUC means concentration integrated over time. Low values mean less exposure, high ones more exposure. Usually half-life stands for the time needed for the level to fall by half in the phase considered. What is called clearance is the rate of elimination divided by the concentration. A low value points to inefficient removal. As to `COc1ccc(N2Cc3cnc(Nc4ccccc4)nc3N([C@@H]3CC[C@@H](O)C3)C2=O)cc1` (racemic), the Tmax in [1] and in series [8] was 30 min each time. Also, the IC50 in [2] is 150 nM; in series [11], 33 nM; in series [12], over 125000 nM. Moreover, the inhibition in vivo at 50 mg/kg was found to be 80% in series [3] and 91% in series [7]. This compound also gave a Cmax in series [4] of 37600 ng/mL. Further, the Vd in series [5] was determined as 5.3 L/kg. Moreover, the AUC at 120 h came to 150000 ng·h/mL in series [6] and 30000 ng·h/mL in series [9]. The same compound had a half-life in series [10] of 180 min. For the same compound, the inhibition in vivo at 25 mg/kg in series [13] worked out at 81%. Moreover, the clearance in [14] stood at 15.1 mL/min/kg. The same compound came in with an AUC/dose in series [15] of 1458 ng·h/mL/mg/kg.

The values above are taken from ChEMBL document CHEMBL1949512, “RO4383596, an orally active KDR, FGFR, and PDGFR inhibitor: synthesis and biological evaluation” (Bioorg Med Chem, 2005).
